Test results taken from ChEMBL document CHEMBL2176985 (J Med Chem, 2012).
Activity calls are given as the source filed them. No cut-off for these calls is given here.

Tests used:
Mus musculus [1] = assay: Antidepressant activity in BALB/cJ mouse assessed as reduction of immobility time at 5 to 30 mg/kg, ip administered 30 mins before test measured over 6 mins trial by post hoc Fisher's LSD test; type: functional, organism-based
Mus musculus [2] = assay: Antidepressant activity in BALB/cJ mouse assessed as reduction of immobility time at 5 to 30 mg/kg, ip administered 30 mins before test measured over 6 mins trial by forced swim test; type: functional, organism-based
[3] = molecular target: T1, Acetylcholine receptor; alpha1/beta1/delta/gamma (Homo sapiens, UniProt P02708+P07510+P11230+Q07001); assay: Antagonist activity at human alpha1beta1gammadelta nAChR expressed in human TE671/RD cells assessed as inhibition of 86Rb+ efflux preincubated for 10 mins by liquid scintillation counting; type: functional, cell-based
T1 sequence (P02708 whole entry): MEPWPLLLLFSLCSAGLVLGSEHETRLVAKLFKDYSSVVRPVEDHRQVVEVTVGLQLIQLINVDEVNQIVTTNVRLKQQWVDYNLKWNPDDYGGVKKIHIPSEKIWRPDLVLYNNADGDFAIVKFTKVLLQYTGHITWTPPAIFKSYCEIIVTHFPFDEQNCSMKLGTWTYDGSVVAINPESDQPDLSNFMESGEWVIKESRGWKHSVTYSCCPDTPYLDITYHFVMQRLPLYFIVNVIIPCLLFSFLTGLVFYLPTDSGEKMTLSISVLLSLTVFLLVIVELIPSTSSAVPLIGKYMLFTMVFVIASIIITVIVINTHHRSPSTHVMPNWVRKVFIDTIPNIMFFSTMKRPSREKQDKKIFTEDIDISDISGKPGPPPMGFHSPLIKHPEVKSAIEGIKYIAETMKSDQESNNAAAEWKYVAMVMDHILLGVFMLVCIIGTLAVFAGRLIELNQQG
T1 sequence (P07510 whole entry): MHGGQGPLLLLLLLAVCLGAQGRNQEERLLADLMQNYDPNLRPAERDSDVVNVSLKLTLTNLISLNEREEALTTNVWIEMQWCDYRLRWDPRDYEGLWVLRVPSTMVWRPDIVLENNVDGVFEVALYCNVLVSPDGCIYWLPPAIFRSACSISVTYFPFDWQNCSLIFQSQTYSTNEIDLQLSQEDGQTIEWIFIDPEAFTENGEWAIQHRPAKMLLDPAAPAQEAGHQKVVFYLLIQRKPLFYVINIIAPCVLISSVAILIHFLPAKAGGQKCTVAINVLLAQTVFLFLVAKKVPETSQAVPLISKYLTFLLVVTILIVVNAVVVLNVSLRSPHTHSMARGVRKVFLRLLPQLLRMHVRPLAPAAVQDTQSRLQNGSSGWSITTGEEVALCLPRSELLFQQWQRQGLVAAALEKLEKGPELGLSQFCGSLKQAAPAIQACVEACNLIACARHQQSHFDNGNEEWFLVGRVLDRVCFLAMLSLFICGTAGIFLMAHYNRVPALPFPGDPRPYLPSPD
T1 sequence (P11230 whole entry): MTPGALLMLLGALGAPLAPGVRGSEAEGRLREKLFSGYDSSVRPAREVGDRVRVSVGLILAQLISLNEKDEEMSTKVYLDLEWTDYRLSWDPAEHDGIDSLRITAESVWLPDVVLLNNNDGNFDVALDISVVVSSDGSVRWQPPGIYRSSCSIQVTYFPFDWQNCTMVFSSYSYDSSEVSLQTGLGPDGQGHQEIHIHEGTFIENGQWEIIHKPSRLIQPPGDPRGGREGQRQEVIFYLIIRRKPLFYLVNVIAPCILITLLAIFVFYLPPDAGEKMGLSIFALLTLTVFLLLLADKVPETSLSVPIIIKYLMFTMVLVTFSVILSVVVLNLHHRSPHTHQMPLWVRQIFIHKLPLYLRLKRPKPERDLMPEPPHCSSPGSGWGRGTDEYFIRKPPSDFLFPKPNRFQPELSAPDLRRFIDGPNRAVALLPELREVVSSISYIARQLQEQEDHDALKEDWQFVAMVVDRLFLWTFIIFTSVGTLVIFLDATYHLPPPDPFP
T1 sequence (Q07001 whole entry): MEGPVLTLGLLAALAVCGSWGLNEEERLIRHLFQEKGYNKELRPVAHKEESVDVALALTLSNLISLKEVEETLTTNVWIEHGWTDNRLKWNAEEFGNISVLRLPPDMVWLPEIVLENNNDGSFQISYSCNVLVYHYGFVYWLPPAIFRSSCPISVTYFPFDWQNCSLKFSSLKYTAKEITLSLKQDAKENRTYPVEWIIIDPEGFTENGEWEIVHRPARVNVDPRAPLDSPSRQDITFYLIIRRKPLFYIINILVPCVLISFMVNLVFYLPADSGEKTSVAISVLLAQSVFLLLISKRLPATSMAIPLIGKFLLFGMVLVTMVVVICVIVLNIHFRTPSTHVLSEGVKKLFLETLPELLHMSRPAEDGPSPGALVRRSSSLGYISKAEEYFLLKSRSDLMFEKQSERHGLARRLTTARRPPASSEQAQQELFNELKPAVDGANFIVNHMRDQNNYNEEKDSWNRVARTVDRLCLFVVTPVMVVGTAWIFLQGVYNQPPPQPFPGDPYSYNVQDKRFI
Summary of the method: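 Cells loaded with ⁸⁶Rb⁺ were pre-exposed to test drug for 10 min. […] Efflux was normalized to intracellular ⁸⁶Rb⁺ available at that step. Nonspecific efflux came from 100 µM mecamylamine or buffer. Inactivation IC50 was obtained by curve fit.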

[4] = molecular target: T1, Acetylcholine receptor; alpha1/beta1/delta/gamma; assay: Agonist activity at human alpha1beta1gammadelta nAChR expressed in human TE671/RD cells assessed as stimulation of 86Rb+ efflux preincubated for 10 mins by liquid scintillation counting; type: functional, cell-based
[5] = molecular target: T2, Neuronal acetylcholine receptor; alpha3/beta4 (Homo sapiens, UniProt P30926+P32297); assay: Antagonist activity at human alpha3beta4 nAChR expressed in human SH-SY5Y cells assessed as inhibition of 86Rb+ efflux preincubated for 10 mins by liquid scintillation counting; type: functional, cell-based
Summary of the method: (§1)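 Cells loaded with ⁸⁶Rb⁺ were pre-exposed to test drug for 10 min. Efflux was normalized to intracellular ⁸⁶Rb⁺ available at that step. Nonspecific efflux came from 100 µM mecamylamine or buffer. Inactivation IC50 was obtained by curve fit.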

[6] = molecular target: T2, Neuronal acetylcholine receptor; alpha3/beta4; assay: Agonist activity at human alpha3beta4 nAChR expressed in human SH-SY5Y cells assessed as stimulation of 86Rb+ efflux preincubated for 10 mins by liquid scintillation counting; type: functional, cell-based
[7] = molecular target: T3, Neuronal acetylcholine receptor; alpha4/beta2 (Homo sapiens, UniProt P17787+P43681); assay: Antagonist activity at human alpha4beta2 nAChR expressed in human SH-EP1 cells assessed as inhibition of 86Rb+ efflux preincubated for 10 mins by liquid scintillation counting; type: functional, cell-based; summary of the method: as §1
T3 sequence (P17787 whole entry): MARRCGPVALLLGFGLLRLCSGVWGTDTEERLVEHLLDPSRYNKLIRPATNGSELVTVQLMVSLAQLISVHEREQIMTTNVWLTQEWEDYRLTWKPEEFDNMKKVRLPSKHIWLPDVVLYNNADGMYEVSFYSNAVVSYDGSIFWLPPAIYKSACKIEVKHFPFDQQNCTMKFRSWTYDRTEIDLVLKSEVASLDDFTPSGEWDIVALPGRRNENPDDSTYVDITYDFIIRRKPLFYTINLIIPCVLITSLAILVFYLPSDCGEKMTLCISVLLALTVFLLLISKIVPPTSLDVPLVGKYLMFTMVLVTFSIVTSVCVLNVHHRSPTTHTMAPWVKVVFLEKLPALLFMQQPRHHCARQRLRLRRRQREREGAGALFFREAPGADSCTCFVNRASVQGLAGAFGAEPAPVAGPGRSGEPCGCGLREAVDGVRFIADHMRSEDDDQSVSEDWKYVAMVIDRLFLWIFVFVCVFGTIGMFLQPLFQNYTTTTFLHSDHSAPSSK
T3 sequence (P43681 whole entry): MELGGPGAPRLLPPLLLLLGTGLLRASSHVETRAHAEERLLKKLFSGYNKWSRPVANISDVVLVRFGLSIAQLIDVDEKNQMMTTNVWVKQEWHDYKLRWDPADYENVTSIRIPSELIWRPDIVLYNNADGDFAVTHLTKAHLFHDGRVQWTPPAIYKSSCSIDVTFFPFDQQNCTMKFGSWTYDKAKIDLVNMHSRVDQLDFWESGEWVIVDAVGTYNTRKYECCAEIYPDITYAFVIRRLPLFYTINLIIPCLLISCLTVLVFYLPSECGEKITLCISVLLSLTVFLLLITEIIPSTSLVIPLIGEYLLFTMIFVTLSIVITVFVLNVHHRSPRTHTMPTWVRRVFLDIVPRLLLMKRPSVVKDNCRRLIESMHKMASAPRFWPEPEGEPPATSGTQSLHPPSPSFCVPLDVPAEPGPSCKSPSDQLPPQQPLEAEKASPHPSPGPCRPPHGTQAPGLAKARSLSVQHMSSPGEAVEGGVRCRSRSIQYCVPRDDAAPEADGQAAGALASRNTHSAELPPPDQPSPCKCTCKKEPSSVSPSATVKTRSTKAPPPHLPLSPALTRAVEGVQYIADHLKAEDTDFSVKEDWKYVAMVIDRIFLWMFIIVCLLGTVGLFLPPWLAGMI

[8] = molecular target: T3, Neuronal acetylcholine receptor; alpha4/beta2; assay: Agonist activity at human alpha4beta2 nAChR expressed in human SH-EP1 cells assessed as stimulation of 86Rb+ efflux preincubated for 10 mins by liquid scintillation counting; type: functional, cell-based
[9] = molecular target: Neuronal acetylcholine receptor; alpha4/beta4 (Rattus norvegicus) (UniProt P09483+P12392); assay: Displacement of [3H]Epibatidine from rat alpha4beta4 nAChR at 10 uM; type: protein-complex assay
[10] = molecular target: T4, Neuronal acetylcholine receptor; alpha4/beta2 (Rattus norvegicus, UniProt P09483+P12390); assay: Displacement of [3H]Epibatidine from alpha4beta2 nAChR in rat brain; type: tissue-based
T4 sequence (P09483 whole entry): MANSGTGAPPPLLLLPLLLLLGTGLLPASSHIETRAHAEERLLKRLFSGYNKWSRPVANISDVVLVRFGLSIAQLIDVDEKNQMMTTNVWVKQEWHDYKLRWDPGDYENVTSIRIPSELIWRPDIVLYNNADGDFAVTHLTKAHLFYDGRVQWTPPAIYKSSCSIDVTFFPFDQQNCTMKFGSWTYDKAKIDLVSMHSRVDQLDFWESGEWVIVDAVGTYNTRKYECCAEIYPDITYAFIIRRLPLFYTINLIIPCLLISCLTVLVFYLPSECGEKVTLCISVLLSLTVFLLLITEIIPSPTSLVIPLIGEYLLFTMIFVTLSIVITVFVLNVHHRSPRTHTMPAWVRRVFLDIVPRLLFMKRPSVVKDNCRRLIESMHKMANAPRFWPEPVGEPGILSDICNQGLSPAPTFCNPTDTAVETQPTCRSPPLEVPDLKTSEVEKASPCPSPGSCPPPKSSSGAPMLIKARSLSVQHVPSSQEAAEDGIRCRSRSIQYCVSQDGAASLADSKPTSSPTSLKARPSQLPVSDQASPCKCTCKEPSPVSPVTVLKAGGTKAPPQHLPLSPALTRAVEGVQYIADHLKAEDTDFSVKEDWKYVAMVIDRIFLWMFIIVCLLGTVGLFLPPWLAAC
T4 sequence (P12390 whole entry): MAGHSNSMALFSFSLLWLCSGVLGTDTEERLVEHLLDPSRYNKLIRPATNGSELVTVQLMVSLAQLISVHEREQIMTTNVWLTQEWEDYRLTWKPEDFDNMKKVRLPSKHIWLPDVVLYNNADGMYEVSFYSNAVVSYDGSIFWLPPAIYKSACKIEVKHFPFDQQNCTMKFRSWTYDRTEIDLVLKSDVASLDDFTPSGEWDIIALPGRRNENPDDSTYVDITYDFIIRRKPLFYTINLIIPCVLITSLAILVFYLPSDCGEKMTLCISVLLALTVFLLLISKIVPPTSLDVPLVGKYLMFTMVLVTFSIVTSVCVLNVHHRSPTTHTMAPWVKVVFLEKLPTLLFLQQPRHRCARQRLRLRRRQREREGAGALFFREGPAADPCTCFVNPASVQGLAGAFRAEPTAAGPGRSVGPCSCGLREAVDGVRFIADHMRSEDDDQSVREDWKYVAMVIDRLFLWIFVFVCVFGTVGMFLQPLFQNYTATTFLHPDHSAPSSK

[11] = molecular target: T4, Neuronal acetylcholine receptor; alpha4/beta2; assay: Displacement of [3H]Epibatidine from rat alpha4beta2 nAChR; type: protein-complex assay
[12] = molecular target: Neuronal acetylcholine receptor; alpha3/beta4 (Rattus norvegicus) (UniProt P04757+P12392); assay: Displacement of [3H]Epibatidine from rat alpha3beta4 nAChR at 10 uM; type: protein-complex assay
[13] = molecular target: Neuronal acetylcholine receptor; alpha3/beta2 (Rattus norvegicus, UniProt P04757+P12390); assay: Displacement of [3H]Epibatidine from rat alpha3beta2 nAChR; type: protein-complex assay
Sequence of Neuronal acetylcholine receptor; alpha3/beta2 (P04757 whole entry): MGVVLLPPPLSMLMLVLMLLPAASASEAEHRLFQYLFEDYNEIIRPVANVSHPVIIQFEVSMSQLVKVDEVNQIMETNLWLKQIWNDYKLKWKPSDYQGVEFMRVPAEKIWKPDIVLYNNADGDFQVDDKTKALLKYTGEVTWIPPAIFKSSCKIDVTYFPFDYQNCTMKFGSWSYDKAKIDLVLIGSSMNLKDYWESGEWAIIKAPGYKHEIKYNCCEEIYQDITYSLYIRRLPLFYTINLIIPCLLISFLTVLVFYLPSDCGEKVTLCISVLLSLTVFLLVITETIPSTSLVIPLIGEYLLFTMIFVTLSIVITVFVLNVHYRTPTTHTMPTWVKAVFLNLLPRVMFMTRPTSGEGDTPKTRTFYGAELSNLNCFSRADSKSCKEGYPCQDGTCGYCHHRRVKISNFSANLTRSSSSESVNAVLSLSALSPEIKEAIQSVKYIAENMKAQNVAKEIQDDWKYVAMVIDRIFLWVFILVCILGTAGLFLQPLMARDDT
Sequence of Neuronal acetylcholine receptor; alpha3/beta2 (P12390 whole entry): as the sequence (P12390 whole entry) above

[14] = system: Neuronal acetylcholine receptor alpha2/beta4 (Rattus norvegicus); assay: Displacement of [3H]Epibatidine from rat alpha2beta4 nAChR at 10 uM
Mus musculus [15] = assay: Antidepressant activity in BALB/cJ mouse assessed as reduction of immobility time at 1 to 3 mg/kg, ip administered 30 mins before test measured over 6 mins trial by forced swim test; type: functional, organism-based
[16] = molecular target: T3, Neuronal acetylcholine receptor; alpha4/beta2; assay: Antagonist activity at human alpha4beta2 nAChR expressed in human SH-EP1 cells assessed as inhibition of 86Rb+ efflux preincubated for 10 mins by liquid scintillation counting relative to control; type: functional, cell-based; summary of the method: as §1
[17] = molecular target: T3, Neuronal acetylcholine receptor; alpha4/beta2; assay: Agonist activity at human low-sensitivity alpha4beta2 nAChR expressed in human SH-EP1 cells assessed as stimulation of 86Rb+ efflux preincubated for 10 mins by liquid scintillation counting relative to control; type: functional, cell-based
[18] = molecular target: T3, Neuronal acetylcholine receptor; alpha4/beta2; assay: Agonist activity at human high-sensitivity alpha4beta2 nAChR expressed in human SH-EP1 cells assessed as stimulation of 86Rb+ efflux preincubated for 10 mins by liquid scintillation counting relative to control; type: functional, cell-based
[19] = molecular target: Neuronal acetylcholine receptor; alpha4/beta4 (Homo sapiens, UniProt P30926+P43681); assay: Binding affinity to alpha4beta4 nAChR; type: protein-complex assay
[20] = Agonist activity at ganglionic nAChR; type: functional
[21] = molecular target: T1, Acetylcholine receptor; alpha1/beta1/delta/gamma; assay: Binding affinity to muscle type alpha1beta1gammadelta-nAChR; type: protein-complex assay, Muscle tissue
Mus musculus [22] = assay: Antidepressant activity in BALB/cJ mouse assessed as reduction of immobility time at 20 mg/kg, ip administered 30 mins before test measured over 6 mins trial by forced swim test; type: functional, organism-based; parameters: dose 20 mg/kg

SMILES | IC50 [3] | EC50 [4] | other results
FC(F)CCc1cc(-c2cncc(OC[C@@H]3CCN3)c2)on1 | > 1000 nM | > 1000 nM | Activity (Mus musculus [1]): Active; Activity (Mus musculus [2]): Active
c1ncc(-c2cc(CCN3CCOCC3)no2)cc1OC[C@@H]1CCCN1 | > 1000 nM | > 1000 nM | IC50 [5]: > 1000 nM; EC50 [6]: > 1000 nM; IC50 [7]: > 100 nM; EC50 ([8]; read-out: pEC50 (converted)): > 100 nM; EC50 ([8]; sh-ep1, read-out: EC50): > 100 nM; inhibition [9]: < 50%; Ki [10]: 132 nM; Ki [11]: 32 nM; inhibition [12]: < 50%; Ki [13]: 575 nM; inhibition [14]: < 50%
CCNC(=O)OCCc1cc(-c2cncc(OC[C@@H]3CCN3)c2)on1 | > 1000 nM | > 1000 nM | 
FCCCc1cc(-c2cncc(OC[C@@H]3CCN3)c2)on1 | > 1000 nM | > 1000 nM | Activity (Mus musculus [1]): Active; Activity (Mus musculus [2]): Active
O=C(Nc1ccccc1)OCCc1cc(-c2cncc(OC[C@@H]3CCN3)c2)on1 | > 1000 nM | > 1000 nM | 
O=C(Nc1ccccc1)OCCc1cc(-c2cncc(OC[C@@H]3CCCN3)c2)on1 | > 1000 nM | > 1000 nM | 
CCNC(=O)OCCc1cc(-c2cncc(OC[C@@H]3CCCN3)c2)on1 | > 1000 nM | > 1000 nM | 
CCc1cc(-c2cncc(OC[C@@H]3CCN3)c2)on1 | > 1000 nM | > 1000 nM | Activity (Mus musculus [1]): Active; Activity (Mus musculus [15]): Active; Activity (Mus musculus [2]): Active
c1cnc2cc3c(cc2n1)[C@@H]1CNC[C@H]3C1 [VARENICLINE] |  | > 1000 nM | Imax [16]: 83%; Efficacy [17]: 34%; Efficacy [18]: 106%; Ki [19]: 110 nM
FC(F)(F)CCc1cc(-c2cncc(OC[C@@H]3CCN3)c2)on1 | > 1000 nM | > 1000 nM | 
c1cncc(OC[C@@H]2CCN2)c1 |  |  | EC50 [20]: 800 nM; Ki [21]: 314 nM
CN1CCC[C@H]1c1cccnc1 [NICOTINE] |  | > 1000 nM | 
CN[C@H]1CC[C@@H](c2ccc(Cl)c(Cl)c2)c2ccccc21 |  |  | Activity (Mus musculus [22]): Active
OCCc1cc(-c2cncc(OC[C@H]3NC[C@@H]4C[C@@H]43)c2)on1 | > 1000 nM | > 1000 nM | 
OCCc1cc(-c2cncc(OC[C@@H]3CCN3)c2)on1 | > 1000 nM | > 1000 nM | 
CCc1cc(-c2cncc(OC[C@H]3NC[C@@H]4C[C@@H]43)c2)on1 | > 1000 nM | > 1000 nM | 
OCCc1cc(-c2cncc(OC[C@@H]3CCCN3)c2)on1 | > 1000 nM | > 1000 nM | 
OCCCc1cc(-c2cncc(OC[C@@H]3CCCN3)c2)on1 | > 1000 nM | > 1000 nM | 
CN1CCC[C@H]1COc1cncc(-c2cc(CCO)no2)c1 | > 1000 nM | > 1000 nM | 
c1ncc(-c2cc(CCN3CCOCC3)no2)cc1OC[C@@H]1CCN1 | > 1000 nM | > 1000 nM | IC50 [5]: > 1000 nM; EC50 [6]: > 1000 nM; IC50 [7]: > 100 nM; EC50 ([8]; read-out: pEC50 (converted)): > 100 nM; EC50 ([8]; sh-ep1, read-out: EC50): > 100 nM; inhibition [9]: < 50%; Ki [10]: 26.3 nM; Ki [11]: 11 nM; inhibition [12]: < 50%; Ki [13]: 117 nM; inhibition [14]: < 50%
COCCc1cc(-c2cncc(OC[C@@H]3CCN3)c2)on1 | > 1000 nM | > 1000 nM | 
